Assay results taken from ChEMBL document CHEMBL1143779, “Antiviral 2,5-disubstituted imidazo[4,5-c]pyridines: from anti-pestivirus to anti-hepatitis C virus activity” (Bioorg Med Chem Lett, 2007).
Calls of active or inactive are those of the source. No cut-off for these calls is given here.

Assays:
[1] = system: Bovine viral diarrhea virus 1; experiment: Antiviral activity against BVDV in MDBK cells assessed as reduction of virus-induced cytopathic effect; format: functional, organism-based; conditions: Bovine viral diarrhea virus isolates and strains
[2] = Cytotoxicity against MDBK cells; format: cell-based, Bos taurus; conditions: cattle
Summary of the method: (§1)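 MDBK or Huh 5-2 cells seeded at 5 · 10³ cells/well in MEM-FCS; serial compound dilutions added 24 h later. Read-out OD490 nm, expressed as OD treated/OD untreated control.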

[3] = (§2) Selectivity index, ratio of CC50 for MDBK cells to EC50 for BVDV; format: functional
Hepatitis C virus = experiment: Antiviral activity against HCV in Huh 5-2 cells assessed as […]; format: functional, organism-based, Hepacivirus hominis
Summary of the method: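 Huh 5-2 cells were seeded at 5×10³/well in complete DMEM with G418. After 24 h at 37 °C (5% CO₂), the medium was replaced with threefold serial compound dilutions in DMEM without G418 and incubated for 4 days. Values are means of 4–6 independent experiments.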

[4] = Cytotoxicity against Huh 5-2 cells; format: cell-based; conditions: human; summary of the method: as §1
[5] = Selectivity index, ratio of CC50 for Huh 5-2 cells to EC50 for HCV; format: functional
MDBK = experiment: as §2; format: functional

SMILES	EC50 [1]	CC50 [2]	Ratio CC50/EC50 [3]	EC50 (Hepatitis C virus)	CC50 [4]	Ratio CC50/EC50 [5]	Activity (MDBK)	Activity [5]
COc1cccc(-c2nc3ccn(Cc4ccc(Br)cc4)cc-3n2)c1	0.05 µM	> 33 µM	>660	18 µM	28 µM	2	–	–
FC(F)(F)c1cccc(-c2nc3ccn(Cc4ccc(Br)cc4)cc-3n2)c1	0.5 µM	> 33 µM	>72	23 µM	> 116 µM	>5	–	–
Brc1ccc(Cn2ccc3nc(-c4ccc5ccccc5c4)nc-3c2)cc1	0.03 µM	7 µM	259	5.7 µM	9.7 µM	2	–	–
Brc1ccc(Cn2ccc3nc(CCc4ccccc4)nc-3c2)cc1	> 16 µM	16 µM	–	2.5 µM	7.6 µM	3	inactive	–
Brc1ccc(Cn2ccc3nc(-c4ccc(Br)s4)nc-3c2)cc1	0.6 µM	> 33 µM	>55	> 18 µM	18 µM	–	–	inactive
Brc1ccc(Cn2ccc3nc(-c4cc(Br)cc(Br)c4)nc-3c2)cc1	> 33 µM	> 33 µM	–	> 96 µM	> 96 µM	–	inactive	inactive
Clc1cccc(-c2nc3ccn(Cc4ccc(Br)cc4)cc-3n2)c1	0.15 µM	> 33 µM	>220	83 µM	> 125 µM	>2	–	–
Brc1ccc(Cn2ccc3nc(-c4cccnc4)nc-3c2)cc1	0.16 µM	> 33 µM	>206	109 µM	126 µM	–	–	inactive
Fc1ccccc1-c1nc2ccn(Cc3ccc(Cl)cc3)cc-2n1	0.11 µM	> 33 µM	>300	44 µM	68 µM	1.5	–	–
Brc1ccc(Cn2ccc3nc(-c4cccs4)nc-3c2)cc1	0.04 µM	> 33 µM	>825	> 35 µM	35 µM	–	–	inactive
Cc1ccc(-c2nc3ccn(Cc4ccc(Br)cc4)cc-3n2)cc1	0.4 µM	21 µM	53	8.2 µM	13 µM	2	–	–
Brc1ccc(Cn2ccc3nc(-c4cccc(Br)c4)nc-3c2)cc1	0.11 µM	> 33 µM	>300	> 113 µM	> 113 µM	–	–	inactive
Fc1cccc(-c2nc3ccn(Cc4ccc(Br)cc4)cc-3n2)c1	0.04 µM	> 33 µM	>825	> 44 µM	44 µM	–	–	inactive
Fc1ccc(-c2nc3ccn(Cc4ccc(Br)cc4)cc-3n2)cc1	0.17 µM	> 33 µM	>194	31 µM	37 µM	–	–	inactive
Brc1ccc(Cn2ccc3nc(Cc4ccccc4)nc-3c2)cc1	> 33 µM	> 33 µM	–	79 µM	> 132 µM	>2	inactive	–
Brc1ccc(Cn2ccc3nc(-c4ccncc4)nc-3c2)cc1	0.47 µM	> 33 µM	>70	14 µM	38 µM	3	–	–

SMILES	EC50 [1]	CC50 [2]	Ratio CC50/EC50 [3]	EC50 (Hepatitis C virus)	CC50 [4]	Ratio CC50/EC50 [5]	Activity (MDBK)	Activity [5]
Brc1ccc(Cn2ccc3nc(COc4ccccc4)nc-3c2)cc1	> 8 µM	> 33 µM	–	25 µM	35 µM	1.5	–	–
Clc1ccccc1-c1nc2ccn(Cc3ccc(Br)cc3)cc-2n1	0.33 µM	> 33 µM	>100	25 µM	43 µM	2	–	–
Brc1ccc(Cn2ccc3nc(-c4ccccc4Br)nc-3c2)cc1	0.5 µM	> 33 µM	>66	21 µM	36 µM	2	–	–
Brc1ccc(Cn2ccc3nc(CCCc4ccccc4)nc-3c2)cc1	3 µM	22 µM	8	7.4 µM	12 µM	2	–	–
Clc1ccc(-c2nc3ccn(Cc4ccc(Br)cc4)cc-3n2)cc1	0.7 µM	> 33 µM	>47	13 µM	17 µM	–	–	inactive
Brc1ccc(Cn2ccc3nc(CSc4ccccc4)nc-3c2)cc1	> 25 µM	25 µM	–	4.9 µM	9.7 µM	2	inactive	–
CCc1nc2ccn(Cc3ccc(Br)cc3)cc-2n1	0.38 µM	> 33 µM	>87	> 92 µM	92 µM	–	–	inactive
Brc1ccc(Cn2ccc3nc(-c4cccc(I)c4)nc-3c2)cc1	0.07 µM	> 33 µM	>83	5.7 µM	12 µM	2	–	–
CN(C)c1cccc(-c2nc3ccn(Cc4ccc(Br)cc4)cc-3n2)c1	0.14 µM	24 µM	171	> 79 µM	79 µM	–	–	inactive
Cc1ccccc1-c1nc2ccn(Cc3ccc(Br)cc3)cc-2n1	0.061 µM	> 33 µM	>541	24 µM	21 µM	–	–	inactive
Brc1ccc(Cn2ccc3nc(-c4ccccn4)nc-3c2)cc1	0.1 µM	10 µM	96	0.35 µM	5.2 µM	15	–	–
Brc1ccc(Cn2ccc3nc(-c4ccccc4)nc-3c2)cc1	–	–	–	> 38 µM	38 µM	–	–	inactive
Brc1ccc(Cn2ccc3nc(/C=C/c4ccccc4)nc-3c2)cc1	0.16 µM	14 µM	88	1.7 µM	2.5 µM	>2	–	–
Fc1ccccc1-c1nc2ccn(Cc3ccc(I)cc3)cc-2n1	0.07 µM	> 33 µM	>478	0.79 µM	58 µM	74	–	–
Brc1ccc(Cn2ccc3nc(-c4cccc5ccccc45)nc-3c2)cc1	0.3 µM	23 µM	77	9.7 µM	12 µM	–	–	inactive
Cc1cccc(-c2nc3ccn(Cc4ccc(Br)cc4)cc-3n2)c1	0.06 µM	23 µM	372	> 11 µM	11 µM	–	–	inactive
